Measurements published in ChEMBL document CHEMBL5058577, “EUbOPEN Chemogenomics Library 2 (Multiplex)” (2022).

Tested on: U2OS
Test: Multiplex assay against U2OS
Format: toxicity, cell-based
Details: human
Summary of the method: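 Four dyes were applied at seeding to live cells: Hoechst33342, BioTracker Green Microtubule Cytoskeleton Dye, MitoTracker Red and Annexin V Alexa Fluor 680. Imaging after compound addition used a CQ1 microscope at 37°C and 5% CO2. CellPathfinder machine-learning gating then sorted cells into Hoechst high-intensity objects or normal cells, normal cells into healthy, pyknosed or fragmented nuclei, and pyknosed cells into mitotic or apoptotic, with tubulin, mitochondrial-mass and membrane-permeability phenotypes given as per cents of healthy-nucleus cells.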

[1] = 12 h, 1 µM, compound concentration 1 uM, replicate 1
[2] = 12 h, 1 µM, compound concentration 1 uM, replicate 2
[3] = 12 h, 10 µM, compound concentration 10 uM, replicate 1
[4] = 12 h, 10 µM, compound concentration 10 uM, replicate 2
[5] = 24 h, 1 µM, compound concentration 1 uM, replicate 1
[6] = 24 h, 1 µM, compound concentration 1 uM, replicate 2
[7] = 24 h, 10 µM, compound concentration 10 uM, replicate 1
[8] = 24 h, 10 µM, compound concentration 10 uM, replicate 2
[9] = 48 h, 1 µM, compound concentration 1 uM, replicate 1
[10] = 48 h, 1 µM, compound concentration 1 uM, replicate 2
[11] = 48 h, 10 µM, compound concentration 10 uM, replicate 1
[12] = 48 h, 10 µM, compound concentration 10 uM, replicate 2

## Cc1c(CC(=O)O)c2cccnc2n1Cc1ccc(S(C)(=O)=O)cc1C(F)(F)F [FEVIPIPRANT]
[1]
  Population Apoptotic (%): 80%
  Population Fragmented Nuclei (%): 25%
  Population Healthy Nuclei (%): 64%
  Population Hoechst High Intensity Objects (%): 1%
  Population Membrane Permeable-Phenotype (%): 2%
  Population Mitochondria Different-Phenotype (%): 2%
  Population Mitotic Cells (%): 19%
  Population Normal (%): 98%
  Population Pyknosed Nuclei (%): 9%
  Population Tubulin-Different-Phenotype (%): 0%
  Total Cell Count: 224
[2]
  Population Apoptotic (%): 50%
  Population Fragmented Nuclei (%): 22%
  Population Healthy Nuclei (%): 72%
  Population Membrane Permeable-Phenotype (%): 8%
  Population Mitochondria Different-Phenotype (%): 1%
  Population Mitotic Cells (%): 50%
  Population Pyknosed Nuclei (%): 5%
  Population Tubulin-Different-Phenotype (%): 9%
  Total Cell Count: 118
[3]
  Population Apoptotic (%): 90%
  Population Fragmented Nuclei (%): 27%
  Population Healthy Nuclei (%): 65%
  Population Hoechst High Intensity Objects (%): 2%
  Population Membrane Permeable-Phenotype (%): 3%
  Population Mitochondria Different-Phenotype (%): 0%
  Population Mitotic Cells (%): 9%
  Population Normal (%): 97%
  Population Pyknosed Nuclei (%): 7%
  Population Tubulin-Different-Phenotype (%): 1%
  Total Cell Count: 287
[4]
  Population Apoptotic (%): 100%
  Population Fragmented Nuclei (%): 22%
  Population Healthy Nuclei (%): 73%
  Population Hoechst High Intensity Objects (%): 0%
  Population Membrane Permeable-Phenotype (%): 8%
  Population Mitochondria Different-Phenotype (%): 3%
  Population Mitotic Cells (%): 0%
  Population Normal (%): 99%
  Population Pyknosed Nuclei (%): 3%
  Population Tubulin-Different-Phenotype (%): 4%
  Total Cell Count: 116
[5]
  Population Apoptotic (%): 80%
  Population Fragmented Nuclei (%): 20%
  Population Healthy Nuclei (%): 71%
  Population Hoechst High Intensity Objects (%): 2%
  Population Membrane Permeable-Phenotype (%): 1%
  Population Mitochondria Different-Phenotype (%): 3%
  Population Mitotic Cells (%): 20%
  Population Normal (%): 97%
  Population Pyknosed Nuclei (%): 8%
  Population Tubulin-Different-Phenotype (%): 1%
  Total Cell Count: 256
[6]
  Population Apoptotic (%): 66%
  Population Fragmented Nuclei (%): 17%
  Population Healthy Nuclei (%): 74%
  Population Hoechst High Intensity Objects (%): 0%
  Population Membrane Permeable-Phenotype (%): 9%
  Population Mitochondria Different-Phenotype (%): 0%
  Population Mitotic Cells (%): 33%
  Population Normal (%): 100%
  Population Tubulin-Different-Phenotype (%): 10%
  Total Cell Count: 145
[7]
  Population Apoptotic (%): 96%
  Population Fragmented Nuclei (%): 20%
  Population Healthy Nuclei (%): 70%
  Population Hoechst High Intensity Objects (%): 0%
  Population Membrane Permeable-Phenotype (%): 5%
  Population Mitochondria Different-Phenotype (%): 3%
  Population Mitotic Cells (%): 3%
  Population Normal (%): 99%
  Population Pyknosed Nuclei (%): 8%
  Population Tubulin-Different-Phenotype (%): 3%
  Total Cell Count: 326
[8]
  Population Apoptotic (%): 100%
  Population Fragmented Nuclei (%): 12%
  Population Healthy Nuclei (%): 78%
  Population Hoechst High Intensity Objects (%): 1%
  Population Membrane Permeable-Phenotype (%): 8%
  Population Mitochondria Different-Phenotype (%): 2%
  Population Mitotic Cells (%): 0%
  Population Normal (%): 98%
  Total Cell Count: 119
[9]
  Population Apoptotic (%): 65%
  Population Fragmented Nuclei (%): 18%
  Population Healthy Nuclei (%): 71%
  Population Hoechst High Intensity Objects (%): 2%
  Population Membrane Permeable-Phenotype (%): 4%
  Population Mitochondria Different-Phenotype (%): 3%
  Population Mitotic Cells (%): 34%
  Population Normal (%): 97%
  Population Pyknosed Nuclei (%): 10%
  Population Tubulin-Different-Phenotype (%): 2%
  Total Cell Count: 379
[10]
  Population Apoptotic (%): 90%
  Population Fragmented Nuclei (%): 20%
  Population Healthy Nuclei (%): 67%
  Population Membrane Permeable-Phenotype (%): 8%
  Population Mitochondria Different-Phenotype (%): 5%
  Population Mitotic Cells (%): 9%
  Population Pyknosed Nuclei (%): 12%
  Population Tubulin-Different-Phenotype (%): 9%
  Total Cell Count: 187
[11]
  Population Apoptotic (%): 91%
  Population Fragmented Nuclei (%): 17%
  Population Healthy Nuclei (%): 73%
  Population Hoechst High Intensity Objects (%): 1%
  Population Membrane Permeable-Phenotype (%): 4%
  Population Mitochondria Different-Phenotype (%): 3%
  Population Mitotic Cells (%): 8%
  Population Normal (%): 98%
  Population Pyknosed Nuclei (%): 8%
  Population Tubulin-Different-Phenotype (%): 3%
  Total Cell Count: 408
[12]
  Population Apoptotic (%): 100%
  Population Fragmented Nuclei (%): 15%
  Population Healthy Nuclei (%): 76%
  Population Hoechst High Intensity Objects (%): 3%
  Population Membrane Permeable-Phenotype (%): 5%
  Population Mitochondria Different-Phenotype (%): 1%
  Population Mitotic Cells (%): 0%
  Population Normal (%): 96%
  Total Cell Count: 158
